Experimental data: the RNAGym collection of RNA variant scans (doi:10.1038/s41586-018-0170-7)

B1: tRNA (parent)
chain: GUUCCGUUGGCGUAAUGGUAACGCGUCUCCCUCCUAAGGAGAAGACUGCGGGUUCGAGUCCCGUACGGAACG

Variants of: B1
Test: yeast fitness, log relative to wild type (ln ratio); higher = fitter; tRNA-Arg(CCU), competitive growth, 37 C, 1 M NaCl
How it was run: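 For each genotype, fitness is defined as the natural log of its generation number over the wild type's. The tRNA-Arg(CCU) variant library was on a HIS3 centromeric plasmid in BY4742 with the chromosomal gene removed, and pools were first grown 4 generations in SC-HIS at 30 °C and then ~6.5 generations (~26.5 h) in SC-HIS 1M NaCl at 37 °C. Generations were calculated from OD-scaled log2 output/input frequency, weighted by inverse variance across replicates, using counts from 125 bp paired-end Illumina sequencing.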

Going from G1A U2C G6A A43C C46U C66U A69G A70G to G1A U2G G6A C66A A70U C71U, the “yeast fitness (ln)” value rises from -0.232 to -0.119.

First: G1A U2G G6U C27U A43C C46U A69G A70G
Second: G1A U2G C27U
The “yeast fitness (ln)” value of the first is lower: -0.192 for the first, -0.0429 for the second.

Compared with G1A C27U C66A A70G, G1A U2C C27U A43C C46U C66U is higher in “yeast fitness (ln)” value: -0.212 for the first, -0.161 for the second.

Going from G1A U2C G6U C66U A70U C71U to U2G G6U C46U A69G A70G, the “yeast fitness (ln)” value falls from -0.095 to -0.109.

Compared with U2G C46U C66A C71U, U2G A43C C66U A70G C71U is lower in “yeast fitness (ln)” value: -0.0426 for the first, -0.22 for the second.

First: U2G G6A C27U A69G C71U
Second: U2G G6U C66A C71U
The “yeast fitness (ln)” value of the first is lower: -0.268 for the first, -0.108 for the second.

Going from G1A U2C C27U C46U C66U A70G to U2G G6U C27U A69G C71U, the “yeast fitness (ln)” value falls from -0.242 to -0.286.

First: U2C C27U C46U A69G A70G C71U
Second: U2G G6A C66A A70U
The “yeast fitness (ln)” value of the first is higher: -0.0348 for the first, -0.178 for the second.

Going from G6A C27U A43C A69G A70G to G1A U2C G6U A43C C46U C71U, the “yeast fitness (ln)” value rises from -0.264 to -0.143.

First: G6U C27U C66U A69G A70G C71U
Second: U2C G6U C46U C66U A70U
The “yeast fitness (ln)” value of the first is lower: -0.355 for the first, -0.0353 for the second.

Compared with U2C A43C A69G A70G, U2G G6U A43C A70U C71U is lower in “yeast fitness (ln)” value: -0.0256 for the first, -0.215 for the second.

Compared with U2C C27U C66U A70G, G1A A43C C46U A69G C71U is higher in “yeast fitness (ln)” value: -0.0659 for the first, -0.0151 for the second.

Going from U2G G6U A43C C46U C66A A69G A70G C71U to G1A C27U C46U A69G, the “yeast fitness (ln)” value falls from -0.228 to -0.304.

Going from U2C G6A C27U A43C C46U C66A C71U to U2G G6U A70G, the “yeast fitness (ln)” value rises from -0.216 to -0.0649.

Going from U2C G6A A43C C46U A69G A70U C71U to U2C G6A C71U, the “yeast fitness (ln)” value rises from -0.399 to -0.0812.

First: G1A G6A A43C C46U C66U C71U
Second: G1A U2C G6A C27U A43C C46U
The “yeast fitness (ln)” value of the first is higher: -0.0152 for the first, -0.0401 for the second.

Going from G1A U2G C27U C66U to G1A U2C G6U C27U A43C C46U A70G C71U, the “yeast fitness (ln)” value falls from -0.174 to -0.198.

First: U2C C46U C66A
Second: U2G G6A C27U A43C C66U C71U
The “yeast fitness (ln)” value of the first is higher: -0.0347 for the first, -0.373 for the second.

Going from G6A A43C C66U A70G to G1A U2G G6A C27U A43C C66A A70U, the “yeast fitness (ln)” value falls from -0.128 to -0.249.

First: U2C G6A C27U A43C C46U C66A A70G C71U
Second: G1A U2C C66U A69G A70G C71U
The “yeast fitness (ln)” value of the first is lower: -0.0721 for the first, -0.055 for the second.

First: G1A U2G A43C C46U A69G A70G
Second: U2C A43C C46U C66U A70U C71U
The “yeast fitness (ln)” value of the first is higher: -0.141 for the first, -0.198 for the second.

First: G1A G6U C27U A43C C71U
Second: G6U C27U A43C C66A A70G C71U
The “yeast fitness (ln)” value of the first is lower: -0.352 for the first, -0.217 for the second.

First: G1A U2C G6A C66U A70U C71U
Second: G1A U2C G6U C46U C66A A70U
The “yeast fitness (ln)” value of the first is higher: -0.159 for the first, -0.184 for the second.

First: U2G G6U C27U A43C C46U C66U A70U C71U
Second: U2C A43C C46U C66U A69G A70G
The “yeast fitness (ln)” value of the first is lower: -0.378 for the first, -0.0788 for the second.

Going from G1A C66U A69G A70G C71U to G1A U2C C46U C66A A70G C71U, the “yeast fitness (ln)” value rises from -0.217 to -0.124.

Going from G1A U2G G6U A43C C46U C66A A70U to U2G G6A A43C C46U C66A A70G C71U, the “yeast fitness (ln)” value rises from -0.303 to -0.139.

Compared with U2G G6U A43C C66U A69G A70G, U2C G6U A43C C66A is higher in “yeast fitness (ln)” value: -0.323 for the first, -0.135 for the second.

First: G6A A43C C66U A70G C71U
Second: U2C G6A C46U A69G A70U
The “yeast fitness (ln)” value of the first is lower: -0.26 for the first, -0.084 for the second.

First: G1A U2C G6U C27U C66U A69G A70G C71U
Second: G1A G6U A43C C46U C66U A69G C71U
The “yeast fitness (ln)” value of the first is higher: -0.251 for the first, -0.43 for the second.

Going from U2C G6A A43C C66U A70G C71U to G1A U2C G6U A43C C46U, the “yeast fitness (ln)” value rises from -0.0302 to 0.0223.

Compared with G1A U2C G6U C46U A70G C71U, U2G C27U C46U A69G A70G C71U is lower in “yeast fitness (ln)” value: -0.00847 for the first, -0.169 for the second.

Compared with U2C G6U C46U C66U A69G C71U, G1A G6U C46U C66U C71U is higher in “yeast fitness (ln)” value: -0.221 for the first, -0.057 for the second.

Going from G1A G6U C27U C66A A70U to U2C C27U C46U C66U A69G C71U, the “yeast fitness (ln)” value rises from -0.407 to -0.243.

Going from G1A U2G C66A A70U C71U to C27U, the “yeast fitness (ln)” value rises from -0.146 to -0.0106.

Going from G1A U2G G6A C27U C46U A69G A70U C71U to U2C G6U C27U A69G A70U C71U, the “yeast fitness (ln)” value rises from -0.379 to -0.354.

First: G1A G6U C27U A43C C66U A70G
Second: G1A U2G G6U C27U A43C C46U A70G
The “yeast fitness (ln)” value of the first is lower: -0.609 for the first, -0.387 for the second.

Compared with G1A U2G G6U C27U A43C C46U A70U, U2G G6A A43C C46U A70G is higher in “yeast fitness (ln)” value: -0.341 for the first, -0.148 for the second.

First: G1A U2G C27U C46U C66U A69G A70G C71U
Second: U2G G6A A43C C46U C66A A70G
The “yeast fitness (ln)” value of the first is lower: -0.267 for the first, -0.169 for the second.

Compared with G1A U2G G6A C27U C46U C66U A70G, U2G G6A C46U C66U A69G A70U is higher in “yeast fitness (ln)” value: -0.194 for the first, -0.00305 for the second.

Going from U2G C27U A69G to G1A G6A C27U A43C C66U A69G A70U C71U, the “yeast fitness (ln)” value falls from -0.0592 to -0.628.

First: G6A C27U C46U C66A A70G
Second: G1A U2C C66A A70U
The “yeast fitness (ln)” value of the first is lower: -0.218 for the first, -0.0191 for the second.

Compared with G1A U2G G6U C66U A69G A70G C71U, G6A C66U A70U is higher in “yeast fitness (ln)” value: -0.529 for the first, -0.0184 for the second.
